Screening results: PubChem BioAssay, several laboratories
A selection: hits, their analogues and other compounds. The true share with any hit is near 3.7%.
Dynein cargo inh: dynein cargo transport inhibition | z-score, hits read low | 220,000 tested, 0.47% active | 3617.4 mouse cells, GR-EGFP nuclear translocation imaging; test concentration mostly 20 µM; stimulated with dexamethasone, 1 µM; active compounds read low;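 active = plate z-score of nuclear minus cytoplasmic receptor signal below a set negative limit, without overly bright fluorescence or cell loss, cut at about -3.5 in these data, passing the limit was not always enough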;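 also: z-score of nuclear minus cytoplasmic ring GR-EGFP intensity difference per well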
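Buffer or medium: tet-free, stripped-serum medium; Also added: dexamethasone, 1.0 µM final; Technique: high-content fluorescence imaging after fixation; Times: 48 h induction, 1 h compound, 30 min dex at 37 °C; Read-out: per-cell GR-EGFP intensity, nucleus versus surrounding cytoplasmic ring, well-averaged.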
Mdm2 MdmX PPI: human Mdm2/MdmX binding inhibition | SaOS-2 split-luciferase Mdm2/MdmX complementation, luminescence | inhibition, % at 8 µM | 330,000 tested, 3% active;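 active = inhibition of at least 50% at 8 µM in the primary screen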
CHOP UPR activ: apoptotic UPR (CHOP) activation; activation, % at 10 µM; 330,000 tested, 0.34% active; AID 449763; CHO-CHOP luciferase reporter, luminescence; percent of tunicamycin response over DMSO baseline;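 active = at 10 µM dose, activation of 40% or more, normalized to positive control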;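 also: 100% = tunicamycin at 10 µg/mL and 0% = DMSO alone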
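Assay system: CHO-CHOP cells, stable luciferase reporter of PERK-eIF2a-CHOP signalling / Buffer or medium: F12 plus 10% serum / Compound dosing: one dose, 10 µM in 0.5% DMSO / Times: 6 h compound treatment, 37 °C / Technique: luciferase luminescence / Read-out: % reporter activation, DMSO baseline versus tunicamycin full activation / Benchmarks: tunicamycin and DMSO controls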
Beta2AR agonist: agonists of human beta-2 adrenergic receptor inducing internalization; P07550; Am2.2-beta2AR cells, FAP receptor internalization, flow cytometry; response, % (no concentration beside the values); 340,000 tested, 0.43% active;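 active = response above a set limit, near 3 SD of response in nonfluorescent compounds, cut at about 42% in these data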
UPR XBP1 act: adaptive UPR (XBP1) activation; CHO-XBP1 luciferase reporter, IRE1-XBP1 UPR activation, luminescence; percent of tunicamycin response, DMSO as zero; activation, % at 20 µM; 330,000 tested, 0.33% active; AID 463104;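 active = versus positive control, 20 µM dose yields 30% or more activation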;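 also: 100% = tunicamycin at 10 µg/mL and 0% = DMSO only wells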
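Assay system: CHO-XBP1 luciferase reporter cells; Schedule: 6 h treatment, 37 °C; Detection: glow luminescence from Steady-Glo reagent; Benchmarks: high control tunicamycin 10 µg/mL final, low control DMSO vehicle only.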
Mdm2 ligase inh: Mdm2 E3 ligase (human) inhibition; Q00987; cell-based MDM2 ubiquitination luciferase reporter, 2 h; 0 = plate control, 100 = twice control, blank-subtracted; signal enhancement, % at 5 µM; 210,000 tested, 0.11% active; AID 1230;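 active = signal enhancement of 30% or more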;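 also: luminescence tracks abundance of the self-degrading MDM2-luciferase fusion protein; higher signal means inhibition of MDM2 E3 ligase activity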
Target sequence (Q00987 whole entry, looked up, the tested form may be a part): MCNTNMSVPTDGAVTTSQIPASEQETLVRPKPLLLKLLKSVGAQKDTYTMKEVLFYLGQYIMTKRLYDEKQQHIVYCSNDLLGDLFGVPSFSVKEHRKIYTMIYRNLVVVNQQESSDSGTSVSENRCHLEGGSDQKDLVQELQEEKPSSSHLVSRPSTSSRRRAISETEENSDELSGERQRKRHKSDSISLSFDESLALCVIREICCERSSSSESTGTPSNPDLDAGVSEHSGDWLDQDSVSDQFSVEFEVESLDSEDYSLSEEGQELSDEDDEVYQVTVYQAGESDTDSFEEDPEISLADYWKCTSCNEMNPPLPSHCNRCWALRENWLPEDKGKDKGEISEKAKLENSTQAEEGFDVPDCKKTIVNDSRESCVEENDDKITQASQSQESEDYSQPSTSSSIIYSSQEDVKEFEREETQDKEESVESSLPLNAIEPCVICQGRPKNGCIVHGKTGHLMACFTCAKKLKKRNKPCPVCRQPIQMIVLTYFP
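Assay system: mammalian cells stably expressing self-ubiquitinating, self-degrading MDM2 E3–luciferase fusion. Quantity: 2000 cells in each well. Medium: DMEM culture medium. Compound dosing: single-point 5 µM. Timing: cell settling 4 h, compound treatment 2 h, both 37 °C. Technique: luciferase luminescence. Read-out basis: percent signal gain over controls, blank-subtracted. Benchmarks: plate controls and plate blanks.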
UPR CHOP confirm: confirmation of apoptotic unfolded protein response (CHOP) activators | shares compounds with CHOP UPR activ | CHO-CHOP cells, CHOP-luciferase reporter luminescence; percent of tunicamycin response, DMSO as zero | activation, % at 10 µM | 1,000 tested, 64% active; in the data active = activation above about 33%;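 also: 0% = DMSO wells and 100% = tunicamycin 10 µg/mL wells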
UPR XBP1 confirm: adaptive UPR (XBP1) activation, confirmed | 1,000 tested, 63% active | CHO-XBP1 IRE1-XBP1 luciferase reporter, luminescence | shares compounds with UPR XBP1 act | AID 485299 | activation, % at 20 µM;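 active = reporter signal at least 30% of the positive control's activation in two or more of four replicate wells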;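 also: plate controls were DMSO negative control for no effect and tunicamycin 10 µg/mL positive control for full effect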
Mdm2 MdmX conf: confirmation of human Mdm2/MdmX interaction inhibitors; Mdm2-MdmX binding, luminescent assay; inhibition, % at 8 µM; 10,000 tested, 55% active; AID 489028; shares compounds with Mdm2 MdmX PPI; in the data active = inhibition above about 40%
Full FLuc ctr: counter-screen for Mdm2/MdmX inhibitors: full-length luciferase; AID 504607; inhibition, % at 8 µM; 6,200 tested, 77% active; shares compounds with Mdm2 MdmX PPI; SaOS-2 full-length luciferase counterscreen, luminescence;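 active = mean inhibition at 8 µM reaching about 37%, which flags the compound as non-specific, limit read from the data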;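 also: p53-null SaOS-2 cells with luciferase driven by a doxycycline-inducible promoter; compound on cells about two nights before reading with doxycycline added after day one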
Starred values were filed as active, the others as inactive.

Cc1ccc(CN2CCN(C3CCOCC3)CC2CCO)cc1 (stereo unspecified) was read as Dynein cargo inh -1.2, Mdm2 MdmX PPI -28, CHOP UPR activ 0, Beta2AR agonist -4, UPR XBP1 act -1 and Mdm2 ligase inh -20.
`COc1ccc(C(=O)N/N=C(\C)c2ccccn2)cc1OC` gave Mdm2 MdmX PPI 99*, CHOP UPR activ 355*, Beta2AR agonist 5, UPR XBP1 act 5, UPR CHOP confirm 284* and Mdm2 MdmX conf 15.
Cc1cc(-c2ccc(C)c(S(=O)(=O)NCC3CCN(Cc4cccc(F)c4)CC3)c2)on1 was read as Mdm2 MdmX PPI 42, CHOP UPR activ -3, Beta2AR agonist 7 and UPR XBP1 act -5.
Screening Cc1cccc(C(C(=O)NC2CCCC2)N(C(=O)c2csnn2)C2CCCC2)c1 (stereo unspecified) returned Mdm2 MdmX PPI -3, CHOP UPR activ 3, Beta2AR agonist 1 and UPR XBP1 act -3.
`Cc1nn(Cc2c(Cl)cccc2Cl)c(C)c1NC(=O)c1cn(-c2ccccc2)nc1-c1ccccc1` gave Dynein cargo inh 1, Mdm2 MdmX PPI 98*, CHOP UPR activ 146*, Beta2AR agonist 9, UPR XBP1 act 78*, Mdm2 ligase inh 9, UPR CHOP confirm 76*, UPR XBP1 confirm 85*, Mdm2 MdmX conf 99* and Full FLuc ctr 37*.
For CCOC(=S)SCC(=O)Nc1nc(-c2ccc(Br)cc2)cs1 the results were Dynein cargo inh -1.7, Mdm2 MdmX PPI 84*, CHOP UPR activ 4, Beta2AR agonist 11, UPR XBP1 act 93*, UPR XBP1 confirm 164*, Mdm2 MdmX conf 76* and Full FLuc ctr 102*.
For COCCn1nnnc1C(c1ccc(OC)c(OC)c1)N1CCN(C(=O)c2ccco2)CC1 (stereo unspecified) the results were Mdm2 MdmX PPI 9, CHOP UPR activ 1, Beta2AR agonist -2 and UPR XBP1 act -1.
`COc1ccc(CNC(=O)CSc2nc(-c3ccccc3)cc(-c3cccs3)c2C#N)cc1` gave Dynein cargo inh 1.5, Mdm2 MdmX PPI 63*, CHOP UPR activ 45*, Beta2AR agonist -11, UPR XBP1 act 33*, Mdm2 ligase inh -9, UPR CHOP confirm 7, UPR XBP1 confirm 20 and Mdm2 MdmX conf -4.
CSc1nc(-c2ccc(C)cc2)nc(C(Cl)Cl)n1 was read as Dynein cargo inh -0.28, Mdm2 MdmX PPI 97*, CHOP UPR activ 52*, Beta2AR agonist 3, UPR XBP1 act 12, Mdm2 ligase inh -25, UPR CHOP confirm 6, Mdm2 MdmX conf 95* and Full FLuc ctr 40*.
For Cc1ccc2c(C(=O)CCl)c(C)[nH]c2c1 the results were Dynein cargo inh -0.94, Mdm2 MdmX PPI 92*, CHOP UPR activ 479*, Beta2AR agonist 5, UPR XBP1 act -6, UPR CHOP confirm 274*, Mdm2 MdmX conf 77* and Full FLuc ctr 60*.
`FC(F)(F)c1nnc2c(Sc3ccc(Cl)cc3)nc3ccccc3n12` gave Dynein cargo inh 3.1, Mdm2 MdmX PPI 85*, CHOP UPR activ 84*, Beta2AR agonist 23, UPR XBP1 act 59*, Mdm2 ligase inh -23, UPR CHOP confirm 127*, UPR XBP1 confirm 55*, Mdm2 MdmX conf 95* and Full FLuc ctr 32.
NC(=O)c1cc(Sc2ccccc2)nc2ccccc12 was read as Beta2AR agonist -8.
For CCOC(=O)c1c(NC(=O)c2ccccc2Cl)sc2c1CCc1ccccc1-2 the results were Dynein cargo inh -0.22, Mdm2 MdmX PPI 17, CHOP UPR activ 1, Beta2AR agonist 5, UPR XBP1 act 0 and Mdm2 ligase inh -11.
Screening COc1ccc(CC(=O)Nc2ccc(-c3noc(-c4ccc(Cl)cc4)n3)cc2)cc1 returned Dynein cargo inh 1.1, Mdm2 MdmX PPI 91*, CHOP UPR activ 79*, Beta2AR agonist -3, UPR XBP1 act 76*, Mdm2 ligase inh 0, UPR CHOP confirm 13, UPR XBP1 confirm 22 and Mdm2 MdmX conf 10.
For CCn1c(O)c(C2=c3ccccc3=NC2=O)c2cc(Br)ccc21 the results were Dynein cargo inh 0.4, Mdm2 MdmX PPI 31, CHOP UPR activ 111*, UPR XBP1 act -7, Mdm2 ligase inh 12 and UPR CHOP confirm 83*.
For CCN(CCn1cccn1)C(=O)C1CCC(=O)N(CCc2cccc(F)c2)C1 (stereo unspecified) the results were Mdm2 MdmX PPI 27, CHOP UPR activ 0, Beta2AR agonist 1 and UPR XBP1 act -2.
`CC(C)(C)C(=O)N1CCN(c2ccc(NC(=O)c3ccc([N+](=O)[O-])o3)cc2)CC1` gave Mdm2 MdmX PPI 54*, CHOP UPR activ 59*, Beta2AR agonist 24, UPR XBP1 act 2, UPR CHOP confirm 87*, Mdm2 MdmX conf 46* and Full FLuc ctr 31.
Screening CCOC(=O)c1c(NC(=O)c2cc(-c3ccc(O)cc3)on2)sc(C(C)=O)c1C returned Dynein cargo inh -0.4, Mdm2 MdmX PPI 70*, CHOP UPR activ 78*, Beta2AR agonist 5, UPR XBP1 act 84*, UPR CHOP confirm 24, UPR XBP1 confirm 43* and Mdm2 MdmX conf 5.
For NC(=O)NC(=O)C(c1ccccc1)N1CCN(S(=O)(=O)Cc2ccccc2)CC1 (stereo unspecified) the results were Mdm2 MdmX PPI 21, CHOP UPR activ 0, Beta2AR agonist 1 and UPR XBP1 act -2.
Screening CC(=O)c1cccc(NC(=O)CN2C(=O)C(=O)N(Cc3ccco3)C2=O)c1 returned Mdm2 MdmX PPI 23, CHOP UPR activ 1, Beta2AR agonist -10 and UPR XBP1 act 0.
For Cc1ccc(Oc2c(C(N)=O)cc([N+](=O)[O-])cc2[N+](=O)[O-])cc1 the results were Dynein cargo inh -3.5, Mdm2 MdmX PPI 95*, CHOP UPR activ 64*, Beta2AR agonist 57*, UPR XBP1 act -6, Mdm2 ligase inh 14, UPR CHOP confirm 25, Mdm2 MdmX conf 95* and Full FLuc ctr 52*.
